Calls of active or inactive are those of the source. The rule behind the calls is not given here.
How the values were obtained:
HL-60 [1] = assay: Activity at sialidase in human HL60 cells assessed as decrease in 4-methylumbelliferyl release at 125 uM after 2 hrs by fluorescence assay relative to 4-Methylcoumarin-7-yl 5-acetamido-3,5-dideoxy-alpha-D-glycero-D-galacto-2-nonulopyranosidonic acid; type: cell-based; parameters: scale not given: the % may be the effect or the level left
Summary of the method: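 Intact HL60 cells in pH 4.5 acetate buffer were exposed to 0.125 mM glycoside for 2 h at 37 °C. Glycine buffer (pH 10.7) was then added, and fluorescence was measured (ex 365, em 450 nm). The increase over background was expressed relative to the natural N-acetyl 4MU sialoside run the same way. At least biological triplicate, with standard deviations.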

HL-60 [2] = assay: Activity at sialidase in human HL60 cells assessed as increase in 4-methylumbelliferyl release at 125 uM after 2 hrs by fluorescence assay in presence of DANA; type: cell-based
Summary of the method: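 Same whole-cell set-up: HL60 cells in acetate buffer pH 4.5 with 0.125 mM 4MU glycoside, 2 h, 37 °C, together with 0.1 mM of the non-specific sialidase inhibitor DANA. The mixture was adjusted to pH 10.7 with glycine buffer before fluorescence reading (ex 365/em 450 nm). At least biological triplicate; standard deviations shown.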

Clostridium perfringens [3] = assay: Activity at Clostridium perfringens sialidase assessed as 4-methylumbelliferyl released at 125 uM for 1 hr by fluorescence assay relative to 4-Methylcoumarin-7-yl 5-acetamido-3,5-dideoxy-alpha-D-glycero-D-galacto-2-nonulopyranosidonic acid
Summary of the method: (§1)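 Purified recombinant C. perfringens sialidase (0.05 mU) in acetate buffer pH 4.5 incubated 1 h at 37°C with 0.125 mM 4MU glycoside; parallel reactions with 0.1 mM DANA. Reaction brought to pH 10.7 with glycine buffer; fluorescence read at ex 365/em 450 nm. Relative values compare fluorescence with that of the natural Neu5Ac substrate. At least biological triplicate; standard deviations.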

Clostridium perfringens [4] = assay: Activity at Clostridium perfringens sialidase assessed as 4-methylumbelliferyl released at 125 uM for 1 hr by fluorescence assay; summary of the method: as §1
HL-60 [5] = assay: Activity at sialidase in human HL60 cells assessed as decrease in 4-methylumbelliferyl release at 125 uM after 2 hrs by fluorescence assay; type: cell-based
Summary of the method: (§2)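 Whole HL60 cells suspended in acetate buffer (pH 4.5) were incubated with 0.125 mM 4-methylumbelliferyl sialoside for 2 h at 37 °C. The reaction was stopped by raising the pH to 10.7 with glycine buffer, and released 4MU was read at once (ex 365 nm, em 450 nm). Values are means with standard deviations from at least biological triplicate.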

HL-60 [6] = assay: Activity at sialidase in human HL60 cell lysate assessed as 4-methylumbelliferyl released at 125 uM for 2 hrs followed by washout by fluorescence assay; type: cell-based
Summary of the method: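 To test uptake, HL60 cells were incubated 2 h with the 4MU sialoside, then washed thoroughly to remove free 4MU and substrate. The cells were resuspended in cell lysis buffer, and the fluorescence of the lysate was read against empty wells without cells or compound.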

HL-60 [7] = assay: Activity at sialidase in human HL60 cells assessed as increase in 4-methylumbelliferyl release at 125 uM after 2 hrs by fluorescence assay; type: cell-based; summary of the method: as §2
HL-60 [8] = assay: Activity at sialidase in human HL60 cells assessed as increase in 4-methylumbelliferyl release at 125 uM after 2 hrs by fluorescence assay relative to 4-Methylcoumarin-7-yl 5-acetamido-3,5-dideoxy-alpha-D-glycero-D-galacto-2-nonulopyranosidonic acid; type: cell-based
Summary of the method: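 Whole HL60 cells suspended in acetate buffer pH 4.5, treated 2 h at 37°C with 0.125 mM 4MU glycoside; parallel wells with 0.1 mM DANA. Stopped with glycine buffer pH 10.7, fluorescence read immediately (ex 365/em 450 nm). Fluorescence increase over background compared with the natural Neu5Ac substrate. At least biological triplicate; standard deviations.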

Structure (SMILES) | Activity (HL-60 [1]) | Activity (HL-60 [2]) | Activity (Clostridium perfringens [3]) | Activity (Clostridium perfringens [4]) | Activity (HL-60 [5]) | Activity (HL-60 [6]) | Activity (HL-60 [7]) | Activity (HL-60 [8])
Cc1cc(=O)oc2cc(O[C@]3(C(=O)O)C[C@H](O)[C@@H](NC(=O)C(C)C)[C@H]([C@H](O)[C@H](O)CO)O3)ccc12 | 60% | inactive | Active |  |  |  |  | 
Cc1cc(=O)oc2cc(O[C@]3(C(=O)O)C[C@H](O)[C@@H](NC(=O)CCC(F)(F)F)[C@H]([C@H](O)[C@H](O)CO)O3)ccc12 |  | inactive |  | inactive | Active |  |  | 
CC(=O)N[C@H]1[C@H]([C@H](O)[C@H](O)CO)O[C@@](Oc2ccc3c(C)cc(=O)oc3c2)(C(=O)O)C[C@@H]1O |  | inactive |  | Active |  | inactive | Active | 
CC(F)(F)F.Cc1cc(=O)oc2cc(O[C@]3(C(=O)O)C[C@H](O)[C@@H](NC(=O)CO)[C@H]([C@H](O)[C@H](O)CO)O3)ccc12 |  | inactive | 6% |  |  |  |  | 20%
Cc1cc(=O)oc2cc(O[C@]3(C(=O)O)C[C@H](O)[C@@H](NC(=O)CF)[C@H]([C@H](O)[C@H](O)CO)O3)ccc12 |  | inactive | 6% |  |  |  |  | 50%
Cc1cc(=O)oc2cc(O[C@]3(C(=O)O)C[C@H](O)[C@@H](NC(=O)CC(F)(F)F)[C@H]([C@H](O)[C@H](O)CO)O3)ccc12 |  | inactive | Active |  | Active |  |  | 

— ChEMBL document CHEMBL2385006, “Fluorogenic sialic acid glycosides for quantification of sialidase activity upon unnatural substrates” (Bioorg Med Chem Lett, 2013)
